Data from ChEMBL document CHEMBL4196009, “Novel vitexin-inspired scaffold against leukemia” (Eur J Med Chem, 2018).

Experiments:
SUP-B15 [1] = experiment: Induction of apoptosis in human SUP-B15 cells assessed as necrotic cells at 10 uM after 24 hrs by Annexin V-FITC/propidium iodide staining-based flow cytometry (reference value: 9.2%); format: functional
KOPN-8 [2] = experiment: Induction of apoptosis in human KOPN8 cells assessed as necrotic cells at 10 uM after 24 hrs by Annexin V-FITC/propidium iodide staining-based flow cytometry (reference value: 0.2%); format: functional
Procedure, shortened: (§1)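 KOPN-8 cells were treated for 24 h, with a DMSO vehicle control and a staurosporine positive control. Cells were stained with FITC-Annexin V and propidium iodide and analysed by flow cytometry. Quadrant gating separated viable, early apoptotic, late apoptotic (Q2) and necrotic populations.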

SUP-B15 [3] = experiment: Induction of apoptosis in human SUP-B15 cells assessed as early apoptotic cells at 10 uM after 24 hrs by Annexin V-FITC/propidium iodide staining-based flow cytometry (reference value: 0.1%); format: functional
SEM cells = experiment: Antiproliferative activity against human SEM cells after 72 hrs by CelTiter-Glo assay; format: functional, cell-based
SUP-B15 [4] = experiment: Antiproliferative activity against human SUP-B15 cells after 72 hrs by CelTiter-Glo assay; format: functional, cell-based; conditions: SUP-B15, 72 h
KOPN-8 [5] = experiment: Cell cycle arrest in human KOPN8 cells assessed as accumulation at S phase at 10 uM after 24 hrs by propidium iodide staining-based flow cytometry (reference value: 66.56%); format: functional
Procedure, shortened: (§2)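 KOPN-8 cells treated 24 h alongside a DMSO vehicle and a staurosporine (2.0 µM) positive control. Apoptosis was scored by FITC Annexin V / propidium iodide flow cytometry with quadrant gating (early, late apoptotic). DNA content was measured by PI staining to give the percentage of cells in G0/G1, S and G2/M. Groups were compared by t-test; error bars are SD.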

KOPN-8 [6] = experiment: Antiproliferative activity against human KOPN8 cells after 72 hrs by CelTiter-Glo assay; format: functional, cell-based; conditions: KOPN-8, 72 h
KOPN-8 [7] = experiment: Induction of apoptosis in human KOPN8 cells assessed as late apoptotic cells at 10 uM after 24 hrs by Annexin V-FITC/propidium iodide staining-based flow cytometry (reference value: 9.5%); format: functional; procedure, shortened: as §1
UoC-B1 = experiment: Antiproliferative activity against human UOCB1 cells after 72 hrs by CelTiter-Glo assay; format: functional, cell-based; conditions: UoC-B1, 72 h
KOPN-8 [8] = experiment: Cell cycle arrest in human KOPN8 cells assessed as accumulation at G2/M phase at 10 uM after 24 hrs by propidium iodide staining-based flow cytometry (reference value: 9.67%); format: functional; procedure, shortened: as §2
SUP-B15 [9] = experiment: Induction of apoptosis in human SUP-B15 cells assessed as viable cells at 10 uM after 24 hrs by Annexin V-FITC/propidium iodide staining-based flow cytometry (reference value: 82.8%); format: functional; conditions: SUP-B15, 24 h, read-out: Activity
HepG2 = experiment: Antiproliferative activity against human HepG2 cells after 72 hrs by CelTiter-Glo assay; format: functional, cell-based; conditions: HepG2, 72 h
BJ = experiment: Antiproliferative activity against human BJ cells after 72 hrs by CelTiter-Glo assay; format: cell-based
KOPN-8 [10] = experiment: Cell cycle arrest in human KOPN8 cells assessed as accumulation at G0/G1 phase at 10 uM after 24 hrs by propidium iodide staining-based flow cytometry (reference value: 24.77%); format: functional; procedure, shortened: as §2
KOPN-8 [11] = experiment: Induction of apoptosis in human KOPN8 cells assessed as viable cells at 10 uM after 24 hrs by Annexin V-FITC/propidium iodide staining-based flow cytometry (reference value: 85.2%); format: functional; conditions: KOPN-8, 24 h, read-out: Activity; procedure, shortened: as §1
KOPN-8 [12] = experiment: Induction of apoptosis in human KOPN8 cells assessed as early apoptotic cells at 10 uM after 24 hrs by Annexin V-FITC/propidium iodide staining-based flow cytometry (reference value: 0.1%); format: functional; procedure, shortened: as §2
SUP-B15 [13] = experiment: Induction of apoptosis in human SUP-B15 cells assessed as late apoptotic cells at 10 uM after 24 hrs by Annexin V-FITC/propidium iodide staining-based flow cytometry (reference value: 2.2%); format: functional
MDA-MB-231 [14] = experiment: Cell cycle arrest in human MDA-MB-231 cells assessed as accumulation at G0/G1 phase at 20 uM after 24 hrs by propidium iodide staining-based flow cytometry (reference value: 70.47%); format: functional
THLE-2 = experiment: Antiproliferative activity against human THLE2 cells after 72 hrs by CelTiter-Glo assay; format: cell-based; conditions: THLE-2, 72 h
MDA-MB-231 [15] = experiment: Cell cycle arrest in human MDA-MB-231 cells assessed as accumulation at G2/M phase at 20 uM after 24 hrs by propidium iodide staining-based flow cytometry (reference value: 9.38%); format: functional
MDA-MB-231 [16] = experiment: Cell cycle arrest in human MDA-MB-231 cells assessed as accumulation at S phase at 20 uM after 24 hrs by propidium iodide staining-based flow cytometry (reference value: 20.15%); format: functional

| SMILES | EC50 (SEM cells) [µM] | EC50 (SUP-B15 [4]) [µM] | EC50 (KOPN-8 [6]) [µM] | EC50 (UoC-B1) [µM] | EC50 (HepG2) [µM] | EC50 (BJ) [µM] | further results |
| --- | --- | --- | --- | --- | --- | --- | --- |
| COC(=O)c1cc(=O)c2cc(NC(=O)Nc3ccc(Cl)c(C(F)(F)F)c3)ccc2[nH]1 | > 6.35 | > 12.6 | > 6.35 | > 6.35 | > 6.35 | > 12.6 | Activity (SUP-B15 [1]): 16.4%; Activity (KOPN-8 [2]): 0.3%; Activity (SUP-B15 [3]): 0.1%; Activity (KOPN-8 [5]): 48.5%; Activity (KOPN-8 [7]): 12.3%; Activity (KOPN-8 [8]): 11.11%; viability at 10 µM (SUP-B15 [9]): 65.5%; Activity (KOPN-8 [10]): 40.39%; viability at 10 µM (KOPN-8 [11]): 80.7%; Activity (KOPN-8 [12]): 0.1%; Activity (SUP-B15 [13]): 9.3% |
| COc1ccc(-c2c(Br)c(=O)c3c(OC)cc(OC)cc3n2S(=O)(=O)c2ccc(OC)cc2)cc1 | 1.9 | 2.92 | 2.58 | – | > 20 | 49.7 | Activity (MDA-MB-231 [14]): 70.02%; EC50 (THLE-2): 69 µM; Activity (MDA-MB-231 [15]): 11.79%; Activity (MDA-MB-231 [16]): 18.2% |
| COc1cc(OC)c2c(=O)cc(C(=O)N3CCN(C(=O)OC(C)(C)C)CC3)[nH]c2c1 | 47 | 3.98 | 6.73 | – | 11.3 | 13.8 | Activity (SUP-B15 [1]): 11.3%; EC50 (THLE-2): 299 µM; Activity (KOPN-8 [2]): 0.5%; Activity (SUP-B15 [3]): 0%; Activity (KOPN-8 [5]): 61.36%; Activity (KOPN-8 [7]): 24.9%; Activity (KOPN-8 [8]): 8.86%; viability at 10 µM (SUP-B15 [9]): 77.7%; Activity (KOPN-8 [10]): 29.78%; viability at 10 µM (KOPN-8 [11]): 63.7%; Activity (KOPN-8 [12]): 0.2%; Activity (SUP-B15 [13]): 3.2% |
| COC(=O)c1cc(=O)c2c(OC)cc(OC)cc2n1S(=O)(=O)c1ccc(C)cc1 | 5.8 | 9.7 | 6 | – | > 20 | 139 | EC50 (THLE-2): 149 µM |
| O=c1cc(-c2ccc(O)cc2)oc2c([C@@H]3O[C@H](CO)[C@@H](O)[C@H](O)[C@H]3O)c(O)cc(O)c12 [VITEXIN] | > 43.3 | 50.7 | > 43.3 | > 43.3 | > 43.3 | > 86.2 | EC50 (THLE-2): 200 µM |
| COc1cc(OC)c2c(=O)cc(C(=O)Nc3ccc(Oc4ccc([N+](=O)[O-])cc4)cc3)[nH]c2c1 | 0.48 | 4.3 | 20.5 | – | > 23 | > 23 | EC50 (THLE-2): 90 µM |
| C=CCNC(=O)Nc1ccc2c(c1)c(=O)cc(C(=O)OC)n2C(=O)NCC=C | > 43.3 | 86.2 | > 43.3 | > 43.3 | > 43.3 | 86.2 | – |
| COc1ccc(Oc2ccc(C(F)(F)F)cc2NC(=O)c2cc(=O)c3c(OC)cc(OC)cc3[nH]2)cc1 | > 67.2 | > 67.2 | > 67.2 | > 67.2 | 5.3 | > 67.2 | – |
| COc1ccc(-c2cc(=O)c3c(OC)cc(OC)cc3n2Cc2ccccc2)cc1 | > 17.3 | > 34.5 | > 17.3 | > 17.3 | > 17.3 | > 34.5 | – |
| COc1ccc(-c2cc(=O)c3c(OC)cc(OC)cc3[nH]2)cc1 | > 31.2 | > 62.1 | > 31.2 | > 31.2 | > 31.2 | > 62.1 | – |
| COC(=O)c1cc(=O)c2cc(NC(=O)Nc3ccc4c(c3)CCN4C)ccc2[nH]1 | > 86.2 | > 86.2 | > 86.2 | > 86.2 | > 86.2 | > 86.2 | – |
| COC(=O)c1cc(=O)c2cc(NC(=O)Nc3ccc(F)c(Cl)c3)ccc2[nH]1 | > 6.35 | > 12.6 | > 6.35 | > 6.35 | > 6.35 | > 12.6 | – |
| COc1cc(OC)c2c(=O)cc(C(=O)Nc3ccc(Oc4cccnc4)cc3)[nH]c2c1 | > 32.2 | > 32.2 | > 32.2 | 27.7 | > 32.2 | > 32.2 | – |
| COC(=O)c1cc(=O)c2c(OC)cc(OC)cc2n1C | > 19 | > 37.9 | > 19 | 0.773 | > 19 | > 37.9 | – |
| COc1cc(OC)c2c(=O)cc(C(=O)Nc3ccc4oc(-c5ccc(F)cc5)nc4c3)[nH]c2c1 | > 36.8 | > 36.8 | > 36.8 | > 36.8 | > 36.8 | > 36.8 | – |
| COc1cc(OC)c2c(=O)cc(C(=O)Nc3ccc(N4CCN(C)CC4)cc3)[nH]c2c1 | > 19.8 | > 19.8 | > 19.8 | > 19.8 | > 19.8 | > 19.8 | – |
| COC(=O)c1cc(=O)c2cc(NC(=O)Nc3ccc4c(c3)OCCO4)ccc2[nH]1 | > 13.3 | > 26.4 | > 13.3 | > 13.3 | > 13.3 | > 26.4 | – |
| C=C(C)c1cccc(C(C)(C)NC(=O)Nc2ccc3[nH]c(C(=O)OC)cc(=O)c3c2)c1 | > 11.5 | > 23 | > 11.5 | > 11.5 | > 11.5 | > 23 | – |
| COC(=O)c1cc(=O)c2cc(NC(=O)N[C@@H](C)c3cccc(OC)c3)ccc2[nH]1 | > 25.3 | > 25.3 | > 25.3 | > 25.3 | > 25.3 | > 25.3 | – |
| COC(=O)c1cc(=O)c2cc(NC(=O)Nc3cc(F)cc(C(F)(F)F)c3)ccc2[nH]1 | > 20.2 | > 40.2 | > 20.2 | > 20.2 | > 20.2 | > 40.2 | – |
| COC(=O)c1cc(=O)c2cc(NC(=O)Nc3cccc(C(C)=O)c3)ccc2[nH]1 | > 8.08 | 11.4 | > 8.08 | > 8.08 | > 8.08 | > 16.1 | – |
